Source: PubChem (several laboratories)
Shown are actives, neighbours in structure and some others; about 1.9% of the full set was active somewhere.
GAA850 FXN act – FXN promoter activators, primary screen, cell-based, luciferase luminescence, HEK293 lucGAA850; HEK293 lucGAA850 FXN promoter luciferase reporter, 24 h; percent of 10 µM SAHA response; activation, % at 6 µM; 0.56% of 360,000 active;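 active means activation above the average of all compounds screened plus 3 SD, cutoff fixed separately per campaign, cut at about 7.5% in these data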
procasp3 activ – activators of human procaspase-3 D3A mutant, primary screen, biochemical, absorbance, PC-3 D3A mutant, single concentration | Caspase-3 (Homo sapiens), P42574 | recombinant procaspase-3 D3A, Ac-DEVD-pNA absorbance 405 nm | activation, % at 8.5 µM | 0.11% of 330,000 active | AID 463141, 2010;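 active means activation above the mean of all tested compounds plus 3 SD, cut at about 21% in these data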
Target sequence (P42574 whole entry D9A/D28A/D175A): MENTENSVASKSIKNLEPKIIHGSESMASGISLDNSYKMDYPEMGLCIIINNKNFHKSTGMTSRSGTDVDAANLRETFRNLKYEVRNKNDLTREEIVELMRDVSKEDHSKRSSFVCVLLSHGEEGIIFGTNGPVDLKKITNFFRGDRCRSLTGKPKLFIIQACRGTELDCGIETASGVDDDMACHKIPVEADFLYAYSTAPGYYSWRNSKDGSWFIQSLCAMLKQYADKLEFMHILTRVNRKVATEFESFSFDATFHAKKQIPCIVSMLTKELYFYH
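Assay system – Procaspase-3 D3A mutant · Benchmarks – DMSO low control, extra-enzyme high control · Technique – 405 nm absorbance of p-nitroaniline, reads at 0 and 120 min · Doses – 8.5 µM nominal · Measure – % activation between DMSO and enzyme-spiked controls · Also added – Ac-DEVD-pNA chromogenic peptide substrate · Schedule – 1 h compound preincubation, 2 h substrate hydrolysis at 25 °C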
HIF activator – HIF pathway transcriptional activators, primary screen, cell-based, U2OS HRE-luciferase, luminescence | U2OS HRE-luciferase reporter; normalized: DMSO 0%, desferrioxamine 100% | activation, % at 7.5 µM (by protocol) | 0.32% of 300,000 active;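 active means mean activation of at least 10% of the iron chelator positive control signal, with at least half of replicates also reaching 10%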
Calb FLC – C. albicans growth inhibition with fluconazole, primary screen, CaCi-2 strain, Alamar Blue fluorescence; growth inhibition, % (test concentration not listed); 0.57% of 300,000 active; C. albicans CaCi-2 + fluconazole, 48 h; AID 1979, 2009;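 active means growth inhibition above about 58% in most replicates, limit read from the data, passing the limit was not always enough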;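 further: all wells also contain fluconazole at 8 µg/ml as a sub-toxic cotreatment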
Neddylation inh – inhibitors of cullin neddylation, primary screen, biochemical, TR-FRET, uHTS, NAE and Ubc12 | NEDD8-conjugating enzyme Ubc12 (Homo sapiens) + NEDD8-activating enzyme E1 regulatory … | inhibition, % at 25 µM | 0.58% of 360,000 active; in the data active means inhibition above about 36%
proCasp7 act – procaspase-7 activators, primary screen, counter-screen for procaspase-3 activator project, biochemical, absorbance, HTS, human; 0.093% of 330,000 active; recombinant procaspase-7, Ac-DEVD-pNA absorbance 405 nm; D23A/D198A/D206A triple mutant, cannot self-cleave; scale: DMSO 0, 5 µM enzyme 100; activation, % at 8.5 µM; AID 463210, 2010; Caspase-7 (Homo sapiens), P55210;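 active means percent activation above the screen-wide mean plus 3 SD, cut at about 25% in these data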
Target sequence (P55210 whole entry D23A/D198A/D206A): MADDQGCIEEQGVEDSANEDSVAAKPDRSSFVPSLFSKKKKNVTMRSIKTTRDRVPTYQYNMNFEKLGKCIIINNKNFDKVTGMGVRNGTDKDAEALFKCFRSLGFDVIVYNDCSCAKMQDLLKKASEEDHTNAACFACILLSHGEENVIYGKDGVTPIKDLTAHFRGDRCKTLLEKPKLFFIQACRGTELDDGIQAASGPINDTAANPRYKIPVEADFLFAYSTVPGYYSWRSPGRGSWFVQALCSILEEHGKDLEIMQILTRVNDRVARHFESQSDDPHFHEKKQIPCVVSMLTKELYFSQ
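Test system: Procaspase-7 triple mutant (PC-7 D3A). Also added: Ac-DEVD-pNA substrate, 400 µM as added. Schedule: 1 h enzyme–compound preincubation and 2 h substrate reaction, both 25 °C. Signal: p-Nitroaniline absorbance at 405 nm, read at 0 and 120 min. Control set: low DMSO alone, high DMSO plus 5 µM PC-7.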
Numbers stand for hits; i = inactive; nt = not tested or not shown.

SMILES	GAA850 FXN act	procasp3 activ	HIF activator	Calb FLC	Neddylation inh	proCasp7 act
NC(=O)c1sc2nccc(Nc3ccccc3)c2c1N	i	i	11	i	i	i
O=C(CC(=O)c1cccc([N+](=O)[O-])c1)Nc1ccccc1Cl	i	i	i	103.1	i	i
CC(C)N1CC(O)=C(c2nc3ccccc3[nH]2)C1=N	i	i	i	i	i	i
CCn1c(SCCN2CCCCC2)nc2c1c(=O)n(C)c(=O)n2C	i	nt	nt	nt	i	nt
CCCCn1c(=O)c2c(O)cc(=O)oc2c2ccccc21	i	i	21.9	i	i	i
C=CCNC(=S)N/N=C(\C)c1ccccn1	i	i	13.5	115.1	i	i
CC(=O)c1ccc(-n2cc(-c3ccc(C(C)(C)C)cc3)[n+]3c2SCCC3)cc1	i	i	i	100.8	i	i
CCOC(=O)c1cnc2c(C(F)(F)F)cccc2c1NCCCN1CCOCC1	i	i	i	i	i	i
C[C@H](CO)N1C[C@H](C)[C@@H](CN(C)S(=O)(=O)c2ccccc2)Oc2c(NC(=O)C3CCCCC3)cccc2C1=O	i	i	nt	nt	i	i
Cc1ccc(/C=C/c2ccc(N(C)C)cc2)[n+](C)c1	i	i	i	82	i	i
COc1cccc(NC(=O)CCC(=O)Nc2ccc3nc(N4CCOCC4)cc(C)c3c2)c1	i	i	i	i	43	i
C=CCNC(=O)C1CCC(=O)N1S(=O)(=O)c1ccc(C)cc1 (stereo not drawn)	i	i	i	i	i	i
CCC(=O)NC(c1ccccc1OC)c1ccc2cccnc2c1O (stereo not drawn)	i	i	35.2	103.1	i	i
O=C(O)c1cccc(C(=O)c2cccc(C(=O)O)c2)c1	i	i	i	i	i	i
Cn1cc(CN2CCCC(C(=O)c3cc(F)ccc3F)C2)c2ccccc21 (stereo not drawn)	i	i	i	i	i	i
Cc1cc(C)c2c(N)c(C(=O)c3ccc(Cl)cc3Cl)sc2n1	i	i	i	i	nt	i
Cc1cc(-c2ccccc2)nc(N(C)NC(=O)c2c(F)cccc2F)c1S(C)(=O)=O	i	i	i	i	i	i
CCN(CC)c1ccc(N=Cc2ccc(N(CC)CC)cc2O)cc1	i	i	i	78.2	i	i
Oc1c(C(c2ccccn2)N2CCC(Cc3ccccc3)CC2)cc(Cl)c2cccnc12 (stereo not drawn)	nt	i	i	105.0	nt	i
CC1CCN(C(=O)CN2c3cccc4cccc(c34)S2(=O)=O)CC1	i	i	nt	nt	46	i
O=C(CCS(=O)(=O)Cc1ccccc1)Nc1nnc(C(F)(F)F)s1	i	i	i	83	i	i
COc1ccc2oc(C(=O)OCC(=O)N(C)c3c(N)n(Cc4ccccc4)c(=O)[nH]c3=O)c(C)c2c1	i	i	i	i	58.0	i
Cc1ccc(OCc2ccc(Br)cc2)c([N+](=O)[O-])n1	nt	i	i	i	nt	i
CS(=O)(=O)N(CC(=O)Nc1ccc(CC#N)cc1)c1ccc(C23CC4CC(CC(C4)C2)C3)cc1	11	i	i	i	i	i
CC1CC(=O)c2cnc(Nc3ccccc3)nc2C1 (stereo not drawn)	i	i	i	i	38	i
SMILES	GAA850 FXN act	procasp3 activ	HIF activator	Calb FLC	Neddylation inh	proCasp7 act
O=C(O)c1cc2ccc3cccc4ccc(c1)c2c34	i	i	i	i	52	i
c1ccc(N2CCN(Cc3ccnc4ccccc34)CC2)cc1	i	i	i	i	i	i
COc1ccc(-c2csc(-c3ccccc3)n2)c(OC)c1	i	i	i	98.7	i	i
COc1ccccc1-c1cnc(C(O)c2cc(Cl)cc(Cl)c2)[nH]1 (stereo not drawn)	i	nt	nt	nt	i	nt
COc1ccc(CC(NC(C)=O)C(=O)NC2CCN(C(=O)Nc3ccc(Cl)cc3)CC2)cc1OC (stereo not drawn)	i	i	36.5	i	i	i
O=C(N/N=C\c1ccc(Cl)s1)c1ccc(Cn2cccn2)o1	i	i	i	i	i	i
Oc1c(CNc2ccccc2)cc(COCc2ccccc2)c2cccnc12	i	i	nt	nt	i	i
Oc1[nH]c2ccccc2c1N=NC(=S)N1CCOCC1	i	i	11	i	i	i
O=C(NC1(Cc2ccccc2)CCN(CCc2cccs2)C1=O)c1ccccc1 (stereo not drawn)	i	i	nt	nt	i	i
COc1cc(/C=C(\C#N)c2nc3ccccc3s2)cc([N+](=O)[O-])c1O	i	nt	i	87.9	i	nt
Cc1c(/C=C(\CC(=O)O)c2nc3ccccc3s2)cc(C#N)n1C	i	i	i	i	43	i
NC(=O)c1nnn(Cc2cc(Cl)c(C(=O)c3ccc(Cl)cc3)c(Cl)c2)c1N	nt	nt	nt	nt	i	nt
Cc1cccc(CSCC(=O)N2CCN(S(=O)(=O)c3ccccc3C#N)CC2)c1	i	nt	nt	nt	i	nt
COc1ccc2oc(C(=O)OCC(=O)N(C)C3CCCCC3)c(C)c2c1	i	i	i	i	59.2	i
Oc1c(CN2CCN(c3ccccc3)CC2)cc(Br)c2cccnc12	i	i	38.5	101.6	i	i
CCOC(=O)NC(=O)/C(C#N)=C\Nc1sccc1C(=O)OC	i	i	i	i	i	i
CCCc1sc(N/N=C/c2ccccn2)nc1-c1ccc(F)cc1	i	i	19.8	i	i	i
C=CCNC(=S)/N=c1/ccccn1C	i	i	i	i	i	i
Cc1cc2[nH]c(=O)c(=O)[nH]c2cc1S(=O)(=O)N1CCN(c2ccccc2F)CC1	i	i	i	81	i	i
O=[N+]([O-])c1ccc(N/N=C/c2cccc(O)c2)cc1	i	i	i	i	i	i
CN1CCN(C(c2ccccn2)c2cc(Cl)c3cccnc3c2O)CC1 (stereo not drawn)	i	i	i	100.7	i	i
C/C(=N\NC(=O)c1nnn(-c2nonc2N)c1CN1CCCCC1)c1ccccc1O	i	i	i	i	40.7	i
CCN1C(=O)[C@H]2[C@@H](c3ccc(C)cc3)N3C(=O)N(c4cccc(F)c4)C(=O)[C@@]3(C)[C@H]2C1=O	i	i	i	i	i	i
NC(=S)NNc1cccc(Cl)c1	i	i	i	85	i	i
O=C(O)C1=CC(=C(c2ccc(O)c(C(=O)O)c2)c2ccc(O)c(C(=O)O)c2)C=CC1=O	nt	i	nt	nt	nt	i
Oc1cccc(C2c3[nH]c4ccccc4c3CCN2Cc2ccoc2)c1 (stereo not drawn)	i	i	i	i	i	i
